Assay results reported in ChEMBL document CHEMBL1938394, “Time-dependent slowly-reversible inhibition of monoamine oxidase A by N-substituted 1,2,3,6-tetrahydropyridines” (Bioorg Med Chem, 2011).

What was measured:
[1] = test system: Mus musculus; experiment: Neurotoxicity in C57BL/6J mouse assessed as reduction of striatal tyrosine hydroxylase level at 12.5 mg/kg, sc after 72 hrs by ELISA; format: toxicity, organism-based; set-up: dose 12.5 mg/kg, route subcutaneous; conditions: in vivo
Procedure, shortened: (§1)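 Female C57BL/6J mice aged 3–4 months, single sc dose, 0.9% saline vehicle, killed 72 h post-dose. Striatum homogenised in hot 1% SDS. GFAP or TH measured by detergent-based sandwich ELISA.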

[2] = target: T1, Amine oxidase [flavin-containing] A (Homo sapiens, UniProt P21397); experiment: Inhibition of human recombinant MAOA expressed in insect cells assessed as oxidation of kynuramine substrate at 50 uM measured after additional substrate added after 90 mins incubation; conditions: 1.5 h
T1 sequence (P21397 whole entry): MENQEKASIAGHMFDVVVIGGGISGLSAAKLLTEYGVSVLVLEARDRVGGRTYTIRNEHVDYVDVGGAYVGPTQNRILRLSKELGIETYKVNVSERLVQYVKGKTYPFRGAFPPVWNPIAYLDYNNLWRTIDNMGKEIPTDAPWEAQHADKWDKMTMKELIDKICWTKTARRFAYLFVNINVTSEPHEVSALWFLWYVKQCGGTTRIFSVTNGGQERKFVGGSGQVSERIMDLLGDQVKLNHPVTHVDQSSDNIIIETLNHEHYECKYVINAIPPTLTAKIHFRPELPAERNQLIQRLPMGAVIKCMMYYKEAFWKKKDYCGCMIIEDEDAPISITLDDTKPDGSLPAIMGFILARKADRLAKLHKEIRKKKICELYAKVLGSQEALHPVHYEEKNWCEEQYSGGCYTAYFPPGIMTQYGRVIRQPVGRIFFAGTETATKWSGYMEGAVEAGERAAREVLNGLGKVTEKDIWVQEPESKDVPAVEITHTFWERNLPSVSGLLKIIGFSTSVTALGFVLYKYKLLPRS
Procedure, shortened: (§2)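 Recombinant human MAO-A incubated with kynuramine, with or without inhibitor. Product formation followed over time. A second equivalent of substrate (150 µM kynuramine) added at 90 min and fresh enzyme added at 120 min.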

[3] = target: T1, Amine oxidase [flavin-containing] A; experiment: Inhibition of human recombinant MAOA expressed in insect cells assessed as oxidation of kynuramine substrate at 50 uM measured after additional enzyme added after 120 mins incubation; conditions: 2 h; procedure, shortened: as §2
[4] = test system: Mus musculus; experiment: Neurotoxicity in C57BL/6J mouse assessed as increase of striatal GFAP level at 12.5 mg/kg, sc after 72 hrs by ELISA; format: toxicity, organism-based; set-up: dose 12.5 mg/kg, route subcutaneous; conditions: in vivo; procedure, shortened: as §1

CN1CC=C(c2ccccc2)CC1
Activity [1]: Toxic
inhibition (INH) [2]: Active
inhibition (INH) [3]: Active
Activity [4]: Toxic
